Experimental findings from ChEMBL document CHEMBL1687701, “Discovery of N-Aryl Piperazines as Selective mGlu(5) Potentiators with Efficacy in a Rodent Model Predictive of Anti-Psychotic Activity” (ACS Med Chem Lett, 2010) are described below.

The target in series [1] is T1, Metabotropic glutamate receptor 5 (Rattus norvegicus, UniProt P31424). Description: Positive allosteric modulation at rat mGluR5 receptor expressed in HEK293 cells assessed as glutamate-induced calcium fluorescence by Fluo-4/AM dye-based fluorescence assay. To be noted: for pEC50: read-out: EC50; for EC50: hek293. It is filed as functional, cell-based.
Series [2] has as its target Metabotropic glutamate receptor 5 (Rattus norvegicus) (UniProt P31424). Briefly: Positive allosteric modulation at rat mGluR5 receptor expressed in HEK293 cells assessed as glutamate-induced calcium fluorescence at 30 uM by Fluo-4/AM dye-based fluorescence assay in relative to glutamate. The format is functional, cell-based.
Series [3] can be described thus: Metabolic stability in Sprague-Dawley rat liver microsome assessed as compound remaining after 60 mins by LC-MS-MS. To be noted: liver microsomes, read-out: Stability. It is filed as ADME. On the technique in general: Liver microsomes are a subcellular fraction often used to study metabolism.
For series [4], the system named is Plasma. Description: Plasma protein binding in Sprague-Dawley rat after 4 hrs by LC-MS-MS. The format is ADME, cell-free.
Series [5] concerns the target Metabotropic glutamate receptor 3 (Rattus norvegicus) (UniProt P31422). Briefly: Potentiation of rat mGluR3 receptor assessed as fold shift in glutamate concentration response curve at 10 uM relative to control.
The nature of series [6]: Metabolic stability in human liver microsome assessed as compound remaining after 60 mins by LC-MS-MS. It is filed as ADME. To be noted: liver microsomes, read-out: Stability.
Series [7] deals with Plasma. Briefly: Plasma protein binding in human after 4 hrs by LC-MS-MS. The format is ADME, cell-free.
Series [8] concerns the target Metabotropic glutamate receptor 5 (Rattus norvegicus) (UniProt P31424). Description: Potentiation of rat mGluR5 expressed in HEK293 cells assessed as glutamate-induced calcium fluorescence at 10 uM by Fluo-4/AM dye-based fluorescence assay. It is filed as functional, cell-based.
Series [9] in a line: Passive transcellular permeability of the compound by PAMPA. It is filed as ADME. To be noted: read-out: permeability. On the technique in general: PAMPA measures passive passage across an artificial lipid membrane.
The target of series [10] is Metabotropic glutamate receptor 8 (Rattus norvegicus) (UniProt P70579). Briefly: Potentiation of rat mGluR8 receptor assessed as fold shift in glutamate concentration response curve at 10 uM relative to control.
The target in series [11] is Metabotropic glutamate receptor 6 (Rattus norvegicus) (UniProt P35349). Briefly: Potentiation of rat mGluR6 receptor assessed as fold shift in glutamate concentration response curve at 10 uM relative to control.
Series [12] has as its target Metabotropic glutamate receptor 5 (Rattus norvegicus) (UniProt P31424). Description: Potentiation of rat mGluR5 receptor assessed as fold shift in glutamate concentration response curve at 10 uM relative to control.
Series [13] shares this target. Description: Displacement of [3H]3-methoxy-PEPy from rat mGluR5 receptor allosteric binding site at 30 uM. Summed up: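 Radioligand binding uses [3H]3-methoxy-PEPy at the mGluR5 allosteric site. Displacement is read at the highest compound concentration tested, 30 μM.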
A general note: Loss of bound radioactivity is the signal in a displacement assay; it reports binding, not function.

The target of series [14] is Metabotropic glutamate receptor 2 (Rattus norvegicus) (UniProt P31421). Briefly: Potentiation of rat mGluR2 receptor assessed as fold shift in glutamate concentration response curve at 10 uM relative to control.
In series [15] the target is Metabotropic glutamate receptor 4 (Rattus norvegicus) (UniProt P31423). Description: Potentiation of rat mGluR4 receptor assessed as fold shift in glutamate concentration response curve at 10 uM relative to control.
Series [16] addresses Metabotropic glutamate receptor 7 (Rattus norvegicus) (UniProt P35400). Briefly: Potentiation of rat mGluR7 receptor assessed as fold shift in glutamate concentration response curve at 10 uM relative to control.
Series [17] can be described thus: Aqueous solubility of the compound in 0.2M sodium phosphate buffer at pH 7.4 by HPLC. It is filed as physicochemical.
For series [18], the target named is Metabotropic glutamate receptor 1 (Rattus norvegicus) (UniProt P23385). Briefly: Potentiation of rat mGluR1 receptor assessed as fold shift in glutamate concentration response curve at 10 uM relative to control.
A further series concerns Rattus norvegicus. Briefly: Reversal of amphetamine-induced hyperlocomotion in Sprague-Dawley rat at 56.6 mg/kg, ip administered 30 mins before amphetamine challenge measured for 60 mins. The format is functional, organism-based. Set-up: dose 56.6 mg/kg. Summed up: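 Rats get vehicle or 56.6 mg/kg compound ip in 20% HP β-cyclodextrin 30 min before 1 mg/kg sc amphetamine, given at 60 min. Ambulations (beam breaks per 5 min interval) are counted for a further 60 min. Groups are 12−14 rats, shown as mean ± SEM, compared with the vehicle + amphetamine group by Dunnett's test.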

A short description of series [19]: Aqueous solubility of the compound in 0.01 N HCl buffer at pH 2 by HPLC. It is filed as physicochemical.
Series [20] concerns the target Metabotropic glutamate receptor 5 (Rattus norvegicus) (UniProt P31424). Description: Positive allosteric modulation at mGluR5 in […] cells at 30 uM by Fluo-4/AM dye-based fluorescence assay. It is filed as cell-based.
The nature of series [21]: Aqueous solubility of the compound in 0.1 M citrate buffer at pH 4 by HPLC. The format is physicochemical.
For series [22], the target named is T1, Metabotropic glutamate receptor 5. Briefly: Negative allosteric modulation at rat mGluR5 receptor.

pEC50, pIC50: −log10 of the molar value. Active and inactive are the calls of the source. No cut-off for these calls is given here.

Metabotropic glutamate receptor 5 (Rattus norvegicus), sequence (P31424 21-1203 limits assumed): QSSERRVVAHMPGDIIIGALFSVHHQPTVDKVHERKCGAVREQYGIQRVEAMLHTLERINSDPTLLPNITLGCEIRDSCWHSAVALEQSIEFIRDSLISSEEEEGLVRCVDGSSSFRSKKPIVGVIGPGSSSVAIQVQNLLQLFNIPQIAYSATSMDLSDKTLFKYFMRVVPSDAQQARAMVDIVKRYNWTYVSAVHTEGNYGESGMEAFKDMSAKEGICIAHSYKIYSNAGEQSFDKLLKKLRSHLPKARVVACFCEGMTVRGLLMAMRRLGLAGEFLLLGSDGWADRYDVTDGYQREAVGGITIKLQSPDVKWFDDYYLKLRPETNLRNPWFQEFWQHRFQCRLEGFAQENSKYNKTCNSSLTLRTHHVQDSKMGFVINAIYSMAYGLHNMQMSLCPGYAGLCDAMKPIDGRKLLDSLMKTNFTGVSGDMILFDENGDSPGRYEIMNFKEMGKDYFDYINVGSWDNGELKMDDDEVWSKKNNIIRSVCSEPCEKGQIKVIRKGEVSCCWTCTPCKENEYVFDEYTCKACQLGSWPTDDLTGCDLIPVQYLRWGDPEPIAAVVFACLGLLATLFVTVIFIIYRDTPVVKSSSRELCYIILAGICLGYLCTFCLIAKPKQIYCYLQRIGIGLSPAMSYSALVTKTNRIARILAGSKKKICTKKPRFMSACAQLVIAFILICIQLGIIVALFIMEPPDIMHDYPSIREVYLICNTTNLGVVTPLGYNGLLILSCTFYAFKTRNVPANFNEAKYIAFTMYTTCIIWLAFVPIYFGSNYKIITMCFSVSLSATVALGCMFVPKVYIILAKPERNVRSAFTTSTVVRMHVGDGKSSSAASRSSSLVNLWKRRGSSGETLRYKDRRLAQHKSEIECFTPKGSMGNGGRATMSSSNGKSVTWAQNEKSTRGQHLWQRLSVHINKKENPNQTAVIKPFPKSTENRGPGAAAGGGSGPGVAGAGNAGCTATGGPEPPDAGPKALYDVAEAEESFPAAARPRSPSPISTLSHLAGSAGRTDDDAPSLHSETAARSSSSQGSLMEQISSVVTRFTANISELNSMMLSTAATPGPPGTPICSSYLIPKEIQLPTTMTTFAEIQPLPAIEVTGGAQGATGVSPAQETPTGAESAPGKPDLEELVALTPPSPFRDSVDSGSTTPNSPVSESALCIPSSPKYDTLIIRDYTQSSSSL
T1 sequence (P31424 whole entry): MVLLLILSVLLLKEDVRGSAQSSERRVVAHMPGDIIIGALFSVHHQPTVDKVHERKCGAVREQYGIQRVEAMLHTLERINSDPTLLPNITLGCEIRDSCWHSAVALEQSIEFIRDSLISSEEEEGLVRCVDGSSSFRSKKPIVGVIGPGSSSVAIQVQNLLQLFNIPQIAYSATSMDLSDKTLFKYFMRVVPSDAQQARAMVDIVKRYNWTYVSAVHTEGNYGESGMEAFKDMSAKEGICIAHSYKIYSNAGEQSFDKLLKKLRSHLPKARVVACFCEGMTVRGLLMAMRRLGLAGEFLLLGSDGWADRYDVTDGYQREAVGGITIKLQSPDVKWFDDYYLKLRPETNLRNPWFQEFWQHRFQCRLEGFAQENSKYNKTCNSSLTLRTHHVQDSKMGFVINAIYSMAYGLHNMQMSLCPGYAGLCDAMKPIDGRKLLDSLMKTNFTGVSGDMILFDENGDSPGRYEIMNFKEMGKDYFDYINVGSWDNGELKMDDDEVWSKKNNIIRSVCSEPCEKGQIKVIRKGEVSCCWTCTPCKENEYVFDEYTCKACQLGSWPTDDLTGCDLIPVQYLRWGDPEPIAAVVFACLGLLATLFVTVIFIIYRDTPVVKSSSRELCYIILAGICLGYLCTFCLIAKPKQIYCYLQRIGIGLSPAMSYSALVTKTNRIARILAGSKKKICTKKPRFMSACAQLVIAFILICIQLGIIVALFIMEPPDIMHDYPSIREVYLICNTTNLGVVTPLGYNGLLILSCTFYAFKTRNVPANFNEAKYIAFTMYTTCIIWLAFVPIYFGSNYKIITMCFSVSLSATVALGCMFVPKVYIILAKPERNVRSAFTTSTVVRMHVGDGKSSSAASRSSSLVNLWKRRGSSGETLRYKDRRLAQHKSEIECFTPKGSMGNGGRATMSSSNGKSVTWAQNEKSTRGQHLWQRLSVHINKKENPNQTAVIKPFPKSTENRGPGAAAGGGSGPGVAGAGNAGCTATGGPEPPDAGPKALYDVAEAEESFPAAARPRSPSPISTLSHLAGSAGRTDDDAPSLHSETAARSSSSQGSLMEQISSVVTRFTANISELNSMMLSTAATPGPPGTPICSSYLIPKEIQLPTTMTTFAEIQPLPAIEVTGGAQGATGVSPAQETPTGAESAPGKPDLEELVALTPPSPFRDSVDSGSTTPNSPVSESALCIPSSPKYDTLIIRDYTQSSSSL
Metabotropic glutamate receptor 1 (Rattus norvegicus), sequence (P23385 19-1199 limits assumed): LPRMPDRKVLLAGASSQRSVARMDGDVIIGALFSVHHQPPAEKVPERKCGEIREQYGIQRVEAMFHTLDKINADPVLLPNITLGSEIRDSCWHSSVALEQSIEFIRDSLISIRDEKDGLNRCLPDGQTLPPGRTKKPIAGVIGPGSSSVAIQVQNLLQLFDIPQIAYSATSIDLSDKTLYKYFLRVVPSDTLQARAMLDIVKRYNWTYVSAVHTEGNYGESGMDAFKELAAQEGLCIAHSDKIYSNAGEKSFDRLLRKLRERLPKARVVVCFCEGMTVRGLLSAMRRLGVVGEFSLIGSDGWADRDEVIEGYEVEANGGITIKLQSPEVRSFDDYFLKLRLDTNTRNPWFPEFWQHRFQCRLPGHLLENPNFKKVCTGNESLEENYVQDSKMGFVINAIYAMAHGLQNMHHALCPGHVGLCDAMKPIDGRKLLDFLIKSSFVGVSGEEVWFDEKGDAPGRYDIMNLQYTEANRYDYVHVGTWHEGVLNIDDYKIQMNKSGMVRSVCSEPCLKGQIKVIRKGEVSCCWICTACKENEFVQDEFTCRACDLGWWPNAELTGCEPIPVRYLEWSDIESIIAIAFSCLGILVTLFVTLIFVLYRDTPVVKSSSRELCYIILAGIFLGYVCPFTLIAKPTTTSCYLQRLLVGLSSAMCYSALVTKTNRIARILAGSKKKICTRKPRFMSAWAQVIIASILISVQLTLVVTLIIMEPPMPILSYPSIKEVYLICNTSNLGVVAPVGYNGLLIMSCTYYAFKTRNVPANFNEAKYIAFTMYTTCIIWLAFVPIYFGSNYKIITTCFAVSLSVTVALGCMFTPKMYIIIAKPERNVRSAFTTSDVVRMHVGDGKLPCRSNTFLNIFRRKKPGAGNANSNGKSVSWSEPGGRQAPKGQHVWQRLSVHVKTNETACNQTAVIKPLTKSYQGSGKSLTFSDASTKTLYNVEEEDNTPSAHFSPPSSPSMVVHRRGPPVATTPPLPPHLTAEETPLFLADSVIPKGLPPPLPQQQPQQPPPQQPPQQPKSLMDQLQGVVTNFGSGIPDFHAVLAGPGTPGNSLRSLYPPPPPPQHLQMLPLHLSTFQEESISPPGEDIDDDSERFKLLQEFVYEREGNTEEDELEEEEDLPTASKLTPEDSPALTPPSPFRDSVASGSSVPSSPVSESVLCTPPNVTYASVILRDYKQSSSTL
Metabotropic glutamate receptor 8 (Rattus norvegicus), sequence (P70579 whole entry): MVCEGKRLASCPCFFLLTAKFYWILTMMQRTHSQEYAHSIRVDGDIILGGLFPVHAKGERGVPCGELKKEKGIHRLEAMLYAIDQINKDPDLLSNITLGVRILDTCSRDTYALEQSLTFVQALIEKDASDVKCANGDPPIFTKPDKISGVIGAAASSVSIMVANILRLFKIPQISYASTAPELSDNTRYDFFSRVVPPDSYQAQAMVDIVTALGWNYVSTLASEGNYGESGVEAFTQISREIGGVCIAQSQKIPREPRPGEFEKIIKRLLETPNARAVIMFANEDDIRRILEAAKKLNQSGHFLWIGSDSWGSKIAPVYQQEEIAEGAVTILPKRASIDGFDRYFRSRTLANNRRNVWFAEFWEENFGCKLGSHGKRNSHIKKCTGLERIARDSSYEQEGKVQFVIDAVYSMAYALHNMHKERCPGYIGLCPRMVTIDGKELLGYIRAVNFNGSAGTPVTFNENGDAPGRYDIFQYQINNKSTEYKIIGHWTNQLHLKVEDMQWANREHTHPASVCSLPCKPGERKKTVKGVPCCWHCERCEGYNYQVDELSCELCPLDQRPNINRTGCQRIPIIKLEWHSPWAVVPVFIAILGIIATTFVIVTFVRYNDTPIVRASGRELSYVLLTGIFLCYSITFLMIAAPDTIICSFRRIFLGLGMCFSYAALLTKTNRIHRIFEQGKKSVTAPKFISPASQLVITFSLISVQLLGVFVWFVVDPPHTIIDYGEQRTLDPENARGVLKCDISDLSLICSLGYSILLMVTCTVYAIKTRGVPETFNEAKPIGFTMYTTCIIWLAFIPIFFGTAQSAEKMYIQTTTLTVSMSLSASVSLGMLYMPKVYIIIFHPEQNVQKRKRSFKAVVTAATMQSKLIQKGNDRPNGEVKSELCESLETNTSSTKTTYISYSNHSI

By pEC50 is commonly meant the EC50 on a negative log10 scale, so that one unit is a factor of ten. As for `O=C(COCc1ccccc1)N1CCN(c2ncccc2C(F)(F)F)CC1`, the negative-log EC50 (pEC50) in series [1] is 5.37. In series [2], the Activity came out at 70%.
As for `O=C(COCc1ccccc1)N1CCN(c2ncccn2)CC1`, the EC50 entry in series [1] is given as “Not Active”.
Usually solubility stands for the dissolved amount per volume that the medium holds. For the compound `N#Cc1ccccc1N1CCN(C(=O)COCc2ccccc2)CC1`, the remaining at 1 h in [3] and in series [6] was less than 5% throughout. In addition, the PPB with Plasma [4] is on record as 90%; with Plasma [7] it was 94%. In addition, the result in series [5], in series [10], in series [11], in series [13], in series [14] and in [15] was inactive. In addition, the result in series [16] and in series [18] was inactive. Also, the outcome (in series [8]; in the series with Rattus norvegicus) was Active. In addition, in series [9], the Papp was found to be 2.2 ×10⁻⁶ cm/s. In [1], the pEC50 was 5.80. Besides, the fold change (FC) in series [12] is 12. Further, the solubility in [17], in series [19] and in series [21] was greater than 80 µM throughout. Further, the Activity in series [20] is less than 10%; in series [2], 78%.
Turning to `O=C(COCc1ccccc1)N1CCN(c2ccccc2[N+](=O)[O-])CC1`, the negative logarithm of the EC50 (pEC50) in series [1] was 5.74. Also, the Activity in series [2] is 81%.
For the compound `O=C(COCc1ccccc1)N1CCN(c2ccccn2)CC1`, the negative logarithm of the EC50 (pEC50) in series [1] was 5.27. For the same compound, the Activity in series [2] came to 86%.
Broadly, the pIC50 is the negative decadic logarithm of the IC50, by convention in mol/L. As to `O=C(N1CCN(c2ccccn2)CC1)C12CC3CC(CC(C3)C1)C2`, the pIC50 in [22] was 6.00.
Take `O=C(COCc1ccccc1)N1CCN(c2nccs2)CC1`: the negative-log EC50 (pEC50) in series [1] is less than 5.00. The Activity in [2] came to 30%.
Consider `COC(=O)c1ccccc1N1CCN(C(=O)COCc2ccccc2)CC1`, for which the pEC50 in series [1] was less than 5.00. Moreover, the Activity in series [2] came to 51%.
In the same order, the values of `O=C(COCc1ccccc1)N1CCN(c2ccccc2Cl)CC1` are 6.09 and 90%.
As for `O=C(COCc1ccccc1)N1CCN(c2nc3ccccc3s2)CC1`, in [1], the pEC50 was less than 5.00. In series [2], the Activity was 66%.
The like results for `COc1ccccc1N1CCN(C(=O)COCc2ccccc2)CC1` were, in that order, 5.04 and 86%.
As to `O=C(COCc1ccccc1)N1CCN(c2cccnc2)CC1`, the EC50 result in series [1] is given as “Not Active”.
With `N#Cc1cccnc1N1CCN(C(=O)COCc2ccccc2)CC1`, the negative logarithm of the EC50 (pEC50) in [1] is less than 5.00. Besides, the Activity in series [2] was found to be 33%.
